Experimental data gathered from unrelated publications.
Lines come from different studies, so protocols differ.
Target: Mitogen-activated protein kinase kinase kinase 11 (MAP3K11, Homo sapiens, UniProt Q16584)

| SMILES | assay | setting | measurement | value |
| --- | --- | --- | --- | --- |
| O=C(NCCCNc1nc(Nc2cccc(NC(=O)N3CCCC3)c2)ncc1Br)C1CCC1 | enzyme activity, inhibitor, radiometric | 1 µM | remaining activity | -3% |
| COc1cc(/C=C/C(=O)CC(=O)/C=C/c2ccc(O)c(OC)c2)ccc1O | enzyme activity, inhibitor | 1 µM | activity vs control | 14% |
| Cc1nn(CC(F)(F)F)cc1Nc1ncc(Br)c(NCc2ccc(S(N)(=O)=O)cc2)n1 | enzyme activity, inhibitor, radiometric | 1 µM | remaining activity | 82% |
| CC(C)(O)c1cncc(-c2nc3ccc(F)cc3n2C2CC2)c1 | cell-free assay, competition with immobilised ligand | 1 µM | remaining binding | 100% |
| COc1cc(Nc2cnc(C#N)c(O[C@H](C)CN(C)C)n2)ncc1-c1cnn(C)c1 | enzyme activity, inhibitor, radiometric | 1 µM | remaining activity | 68% |
| COCCOc1nc(-c2ccc(Cl)nc2)nc2c1CN(C(=O)c1ncn3ccccc13)CC2 | cell-free assay, competition with immobilised ligand | 0.1 µM | remaining binding | 100% |
| O=C1NC(=O)c2cc(Nc3ccc(F)cc3)c(Nc3ccc(F)cc3)cc21 | cell-free assay | 0.5 µM | remaining signal | 98.4% |
| CC/C(=N\NC(=O)NCc1cccc(O)c1)c1ccc(O)c(C)c1O | enzyme activity, inhibitor | 0.1 µM | inhibition | 9.4% |
| COc1ccc(COc2ccc(Cc3cnc(N)nc3N)cc2OC)cc1 | cell-free assay | 0.5 µM | remaining signal | 101% |
| O=C(NCCCNc1nc(Nc2cccc(NC(=O)N3CCCC3)c2)ncc1C1CC1)C1CCC1 | enzyme activity, inhibitor, radiometric | 1 µM | remaining activity | 27% |
| CNC(=O)c1cc(Oc2ccc(NC(=O)Nc3ccc(Cl)c(C(F)(F)F)c3)cc2)ccn1 | cell-free assay | 0.5 µM | remaining signal | 98.3% |
| O=C(Nc1cnn(-c2csc(C(=O)NC3COC3)c2)c1)Nc1c(F)cccc1Cl | enzyme activity, inhibitor | 5 µM | remaining activity | 84.7% |
| CN1CCc2cc(Nc3ncc(C4CC4)c(NCCCNC(=O)C4CCC4)n3)ccc2C1 | enzyme activity, inhibitor, radiometric | 1 µM | remaining activity | 44% |
| O=C(NCc1ncc(C(F)(F)F)cc1Cl)c1ccc2c(c1)C1(CCS(=O)(=O)CC1)[C@@H](C1CC1)N2S(=O)(=O)c1ccc(F)cc1 | cell-free assay, competition with immobilised ligand | 1 µM | remaining binding | 100% |
| Cc1nn(CC(F)(F)F)cc1Nc1ncc(C2CC2)c(NCCCNC(=O)C2CCC2)n1 | enzyme activity, inhibitor, radiometric | 1 µM | remaining activity | 94% |
| Cn1nc(C(=O)NCc2ccc(C(=O)O)cc2)cc1-c1ccc2[nH]ccc2c1 | cell-free assay, competition with immobilised ligand | 0.1 µM | remaining binding | 87% |
| Cc1nn(CC(F)(F)F)cc1Nc1ncc(Br)c(NCCc2cnc[nH]2)n1 | enzyme activity, inhibitor, radiometric | 1 µM | remaining activity | 60% |
| COc1cc2ncnc(Nc3ccc(F)c(Cl)c3)c2cc1OCCCN1CCOCC1 | cell-free assay | 0.5 µM | remaining signal | 102% |
| CCC(=O)N[C@@H]1CC[C@H](C(=O)N(C)c2ccc(-c3nc4ccccc4o3)cc2)C1 | cell-free assay, competition with immobilised ligand | 1 µM | remaining binding | 100% |
